From PubChem BioAssay
Unmarked numbers belong to inactive results. Inconclusive results are not listed. The source made the active and inactive calls.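 The calls were made as follows, unless noted: active = RAM network inhibition above 8.4% in each of two replicates, 3 SD over the compound average; inconclusive = above 8.4% inhibition in only one replicate; inactive = 8.4% inhibition or less in each replicate.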

Tests used:
[1] = S. cerevisiae growth inhibition in permissive medium (OD615), pilot counter-assay for S. cerevisiae lifespan shortening project, permissive growth control (AID 705;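 active = growth inhibition above 25% in both replicates, a cutoff set 3 SD above the mean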); conditions: OD615, 24 h, at 10 µM, active compounds read high
Summary of the method: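 assay system = Saccharomyces cerevisiae strain carrying genetically modified DeaD replicative-lifespan system | medium = SC raffinose/galactose permissive medium | dosing = 10 µM single dose, 0.25% DMSO | schedule = 24 h compound exposure at 30 °C after 4 h pre-growth | measured by = OD at 615 nm | read-out basis = growth inhibition from lowered OD615 after 24 h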

[2] = S. cerevisiae growth inhibition in restrictive medium, OD615, pilot screen, restrictive growth control, yeast lifespan reduction project (AID 706;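 active = growth inhibition above a set limit, 3 SD over mean compound inhibition, in both replicates, cut at about 43% in these data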;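 also: modified DeaD lifespan yeast strain shifted to restrictive glucose medium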); conditions: OD615, 48 h, at 10 µM, active compounds read high
Summary of the method: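 Buffer or medium: CSMM-D glucose medium. Material: genetically modified Saccharomyces cerevisiae, DeaD replicative lifespan assay strain. Times: 48 h compound exposure at 30 °C. Measured by: optical density at 615 nm.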

[3] = doxorubicin toxicity protection in MRP-1 cells – H69AR cells, CellTiter-Glo, duplicate, MRP-1 activator project, pilot screen (AID 807;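 active = viability increase at or above a cutoff of the median across tested compounds plus 3 SD, cut at about 8.5% in these data, passing the limit was not always enough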;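 also: compound pretreatment 18-22 h then 72 h combined with doxorubicin; 0% = doxorubicin alone and 100% = vehicle without doxorubicin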); conditions: H69AR viability with doxorubicin, CellTiter-Glo luminescence; at 10 µM; active compounds read high
[4] = viability of HCT116 without oncogenic beta-catenin – human colon tumor cells, pilot screen (AID 823;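 active = cell viability at or below a set limit in both duplicate runs, the limit being the all-compound median minus 4 SD, cut at about 23% in these data, passing the limit was not always enough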;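 also: 0% = wells killed by 20 µM Hyamine and 100% = untreated DMSO cell wells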); conditions: HCT116 beta-catenin knockout viability, CellTiter-Glo, 60 h; at 10 µM; active compounds read low
[5] = viability of PTEN-null HCT116 cells – cell-based, HCT116 clonal line, CellTiter-Glo, pilot screen (AID 824;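 active = viability at or below 27.92% in each of two runs, the all-compound median minus 4 SD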;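 also: 0% = 20 µM Hyamine control and 100% = vehicle cell control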); conditions: HCT116 PTEN-deleted viability, 60 h, at 10 µM, active compounds read low
[6] = RAM pathway blockade in budding yeast – dse1pr::URA3 reporter, 5-FOA selection, pilot screen (AID 869;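 active = inhibition over a set limit, the all-compound mean plus 3 SD, in both replicate runs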;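 also: 0% = DMSO wells with no growth and 100% = 10 µM 1-NA-PP1 with full growth; RAM network block rescues cells from 5-FOA so hits raise OD615 growth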); conditions: S. cerevisiae dse1pr::URA3 5-FOA growth, OD615, 2 d; at 10 µM; active compounds read high; strain carries analog-sensitive mutant Cbk1 kinase
[7] = RAM signaling pathway blockade in yeast – S. cerevisiae, Pdr1DBD-CYC8 efflux-inhibited sensitized strain, primary screen (AID 1298);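 also: 0% = DMSO untreated cells without growth and 100% = 10 µM 1-NA-PP1 full growth; higher means more yeast growth rescued from 5-FOA killing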; conditions: S. cerevisiae cbk1-as DSE1-URA3 strain, 5-FOA growth OD615, 2 d; at 50 µM; active compounds read high

| SMILES | growth inhibition [1] | growth inhibition [2] | viability increase [3] | viability [4] | viability [5] | inhibition [6] | RAM network inhibition [7] |
| --- | --- | --- | --- | --- | --- | --- | --- |
| CCOc1ccc(-c2nnc3n2N=C(c2ccc(OC)cc2)CS3)cc1 | -2.4% | -3.84% | -5.29% | 84% | 82% | 1.72% | 5.3% |
| CCOC(=O)N1CCC(N2C(=O)c3ccccc3C2Nc2cc(OC)c(OC)c(OC)c2)CC1 (configuration not stated) | 6.9% | 8.61% | -4.12% | 92.2% | 79.2% | 0.24% | 0.78% |
| Cc1ccccc1-c1c(C)oc2cc(O)ccc2c1=O | 1.68% | -0.005% | -4.28% | 96.8% | 92.2% | 2.21% | 2.67% |
| CCn1cc(C(=O)N2CCCC2)c(=O)c2cc(S(=O)(=O)N(C)C)ccc21 | -3.43% | 6.6% | 0.77% | 106% | 101% | 0.825% | 3.02% |
| CN(C)S(=O)(=O)c1ccc(C(=O)Nc2ccc(F)cc2F)cc1 | -14.5% | 0.42% | 1.08% | 95.5% | 94.4% | 0.29% | 2.9% |
| CCOC(=O)N1CCN(CC(=O)Nc2ccc(C)cc2)CC1 | -4.43% | 4.79% | -3.03% | 98.3% | 100% | 1.11% | -0.15% |
| O=C1CCCC2=C1C(c1cn(-c3ccccc3)nc1-c1cccs1)c1c([nH]c(=O)[nH]c1=O)N2 (configuration not stated) | -11.2% | -27.7% | 1.36% | 106% | 99.1% | 0.32% | 2.19% |
| Clc1ccc(-c2noc(COc3ccccc3)n2)cc1 | -3.93% | 14.3% | 2.15% | 101% | 95.6% | 0.745% | 9.14% |
| CC(=O)c1sc(NC(=O)c2ccccc2F)nc1C | -10.4% | -3.2% | -0.32% | 79% | 75.2% | 0.31% | 0.74% |
| COc1cc(OC)cc(C(=O)Nc2cccc(NC(C)=O)c2)c1 | -2.19% | -3.84% | -2.31% | 111% | 108% | 2.15% | 2.04% |
| S=c1[nH]nc(CSc2nc3ccccc3s2)o1 | -1.19% | 16.7% | -4.34% | 93.8% | 99.1% | 0.95% | 0.83% |
| Cc1ccc2c(c1)c(C)c(C)n2CC(O)CN1CCCCC1C (configuration not stated) | -9.72% | -9.14% | -4.02% | 72.2% | 79.6% | 0.91% | 2.28% |
| CC1(C)Cc2c(C#N)c(N)sc(=S)c2CO1 | 21.9% | 67% (active) | -1.77% | 101% | 106% | 1.27% | 2.98% |
| COc1ccc(OC)c(C2C(C(N)=O)=C(C)Nc3nc(CCCO)nn32)c1 (configuration not stated) | -12.9% | -20.6% | 0.09% | 97.3% | 95.6% | 1.61% | 5.21% |
| COc1ccc(C2C(C(=O)N3CCN(c4ccccc4)CC3)c3ccccc3C(=O)N2C)cc1OC (configuration not stated) | -8.36% | -14.2% | -1.19% | 97.1% | 99.3% | 1.28% | 0.53% |
| CCCC(=O)NCCCc1nc2ccccc2n1C(C)C | -18.1% | -23.6% | 1.18% | 102% | 96.2% | 1.66% | 3.95% |
| Cc1noc(C)c1S(=O)(=O)N(CC(=O)N1CCc2ccccc21)c1ccc(C(C)C)cc1 | -4.56% | -7.38% | -5.04% | 86.7% | 82.5% | 1.3% | 5.36% |
| CCOC(=O)c1ccccc1NC(=O)C1COc2ccccc2O1 (configuration not stated) | -25.8% | -30.7% | 4.16% | 83.2% | 87.8% | 1.09% | 4.22% |

| SMILES | growth inhibition [1] | growth inhibition [2] | viability increase [3] | viability [4] | viability [5] | inhibition [6] | RAM network inhibition [7] |
| --- | --- | --- | --- | --- | --- | --- | --- |
| CCc1ccccc1S(=O)(=O)Cc1ccc(C(=O)N2CCN(c3ccccn3)CC2)o1 | -8.76% | -27% | -3.28% | 84.1% | 78% | 1.54% | 2.4% |
| O=C(Cn1cc2c(n1)CCCC2)Nc1ccccc1Br | -13% | -9.29% | -2.82% | 95.7% | 86.7% | 1.64% | 1.15% |
| Cc1ccc(OCCN2CCCCCC2)c(C)c1 | -6.26% | 2.46% | -3.81% | 71.1% | 70.4% | 1.21% | 2.8% |
| CCn1c(C(=O)NC(C)c2ccc3c(c2)OCCO3)cc2sccc21 (configuration not stated) | -7.09% | -9.22% | -0.14% | 96.1% | 82% | 1.62% | 3.22% |
| Cc1cc(C)n(C(=O)CCN2C(=O)c3ccccc3C2=O)n1 | -14.3% | 5.39% | 2% | 94.9% | 103% | -0.64% | -0.15% |
| COc1cc(S(=O)(=O)N2CCN(c3ccccc3)CC2)ccc1Cl | -16.9% | -14% | -3.07% | 95.1% | 95.3% | 0.17% | 6.95% |
| O=c1nc2s/c(=C\c3ccco3)c(=O)n2nc1Cc1ccccc1 | -15.4% | -3.2% | -2.41% | 97.7% | 94.8% | 2.04% | 4.31% |
| CCOC(=O)c1c(C)oc2ccc(OC(=O)N3CCOCC3)cc12 | -16.1% | 0.815% | -1.36% | 93.8% | 89.6% | 0.115% | 0.98% |
| O=P(O)(CCc1ccccn1)CN1CCOCC1 | -17.5% | -15.6% | 1.31% | 92.6% | 92.5% | 2.73% | 1.09% |
| COc1ccccc1NC(=O)C1CCCN(S(=O)(=O)c2cnc[nH]2)C1 (configuration not stated) | 1.64% | -3.54% | -0.26% | 97% | 95.5% | 0.53% | 0.84% |
| CCN1C(=O)C(O)(CC(=O)c2ccc3c(c2)OCCO3)c2ccccc21 (configuration not stated) | -0.735% | -5.33% | -2.07% | 99.1% | 94% | 0.24% | 5.92% |
| CCOc1ccc(N(CC(=O)NCc2cccs2)S(=O)(=O)c2c(C)noc2C)cc1 | -17.4% | -7.87% | -2.25% | 95.1% | 94.7% | 1.49% | 6.62% |
| CCOC(=O)Cc1cnc(NC(=O)c2ccccc2)s1 | 6.17% | 5.05% | -1.51% | 92.3% | 89.6% | 0.365% | 2.27% |
| Fc1ccccc1N1CCN(C2CCN(Cc3c[nH]c4ccccc34)CC2)CC1 | -1.12% | 2.13% | -6.63% | 47.1% | 58.8% | 1.08% | 0.22% |
| CCCCN(C)CCNC(=O)Cn1ncc2c(=O)oc3ccc(C)cc3c21 | -3.19% | 0.355% | -2.9% | 95.1% | 94.2% | 0.93% | 3.72% |
| COc1ccccc1N1CCN(c2nc(N)c(C#N)c(CC#N)c2C#N)CC1 | -1.4% | -0.44% | 2.45% | 96.7% | 86.3% | 1.54% | 3.57% |
| CC1Cc2ccccc2C(=O)N1 (configuration not stated) | 0.58% | 11.4% | 0.15% | 106% | 99% | 0.36% | 3.5% |
| CCCSc1nc2c(cnn2-c2ccc(C)c(C)c2)c(=O)[nH]1 | -8.57% | -3.42% | -1.72% | 93.2% | 69.9% | 2.58% | 4.37% |
